Measured values published in ChEMBL document CHEMBL1145786, “Synthesis and structure-activity relationship of alpha-sulfonylhydroxamic acids as novel, orally active matrix metalloproteinase inhibitors for the treatment of osteoarthritis” (J Med Chem, 2003).

Columns and labels:
[1] = molecular target: T1, Interstitial collagenase (Homo sapiens) (UniProt P03956); test: Inhibition of Matrix metalloprotease-1 at 10 uM
T1 sequence (whole entry): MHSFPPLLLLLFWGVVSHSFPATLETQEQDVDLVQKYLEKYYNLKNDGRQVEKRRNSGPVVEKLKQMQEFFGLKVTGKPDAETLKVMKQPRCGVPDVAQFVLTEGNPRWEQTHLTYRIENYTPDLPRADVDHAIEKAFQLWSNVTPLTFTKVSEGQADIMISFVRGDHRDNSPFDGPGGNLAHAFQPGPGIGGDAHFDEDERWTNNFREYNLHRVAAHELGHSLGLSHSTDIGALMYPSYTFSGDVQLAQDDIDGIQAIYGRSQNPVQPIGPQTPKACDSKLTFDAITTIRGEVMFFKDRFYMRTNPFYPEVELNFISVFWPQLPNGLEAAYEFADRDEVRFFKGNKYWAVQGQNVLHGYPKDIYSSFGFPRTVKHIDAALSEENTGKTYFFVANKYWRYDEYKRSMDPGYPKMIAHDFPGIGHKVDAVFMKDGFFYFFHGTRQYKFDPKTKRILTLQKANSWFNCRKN
How it was run: (§1)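 Single-point enzyme inhibition at 10 µM inhibitor, reported as percent inhibition. Full dose-response curves were run only where inhibition reached at least 60% at 10 µM.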

[2] = tested on: Mus musculus; test: Compound was tested in vivo for inhibition using dialysis implant data, value expressed relative to activity of CGS-27023 at dose 25 mg/kg(po) (73 +/-4); assay type: functional
How it was run: (§2)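 Groups of mice dosed orally at 25 mg/kg with drug or vehicle carrying an implanted enzyme-containing dialysis bag. After 1 h of exposure, bag retrieved, and enzyme activity inside measured spectrophotometrically against bags from vehicle-treated mice. Percent inhibition expressed relative to CGS-27023 (set as 1) run as standard.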

[3] = molecular target: T2, Matrix metalloproteinase-9 (Homo sapiens, UniProt P14780); test: In vitro inhibition of matrix metalloprotease-9
T2 sequence (P14780 whole entry): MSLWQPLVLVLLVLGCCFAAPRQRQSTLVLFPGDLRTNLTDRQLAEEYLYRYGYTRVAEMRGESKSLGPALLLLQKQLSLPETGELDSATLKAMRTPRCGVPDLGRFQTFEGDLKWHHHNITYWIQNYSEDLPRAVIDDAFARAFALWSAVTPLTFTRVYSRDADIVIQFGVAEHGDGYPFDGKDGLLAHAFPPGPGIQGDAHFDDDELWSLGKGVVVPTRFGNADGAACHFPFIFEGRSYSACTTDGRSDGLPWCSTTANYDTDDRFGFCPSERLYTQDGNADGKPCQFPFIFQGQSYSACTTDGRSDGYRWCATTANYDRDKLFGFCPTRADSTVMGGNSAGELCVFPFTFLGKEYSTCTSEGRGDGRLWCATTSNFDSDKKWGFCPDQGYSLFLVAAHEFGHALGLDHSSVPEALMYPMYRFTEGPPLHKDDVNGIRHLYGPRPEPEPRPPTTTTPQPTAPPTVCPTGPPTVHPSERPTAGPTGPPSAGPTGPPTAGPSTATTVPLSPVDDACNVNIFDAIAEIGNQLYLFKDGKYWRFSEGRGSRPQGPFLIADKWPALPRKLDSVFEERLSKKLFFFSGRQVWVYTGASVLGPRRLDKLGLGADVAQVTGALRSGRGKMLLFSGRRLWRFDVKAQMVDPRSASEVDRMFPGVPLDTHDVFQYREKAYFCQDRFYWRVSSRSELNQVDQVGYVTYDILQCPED
How it was run: (§3)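 Each inhibitor concentration tested in triplicate. IC50 derived from a four-parameter logistic fit of the data within a single experiment, and the reported value is the mean of the triplicate values.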

[4] = molecular target: T3, Disintegrin and metalloproteinase domain-containing protein 17 (Homo sapiens, UniProt P78536); test: In vitro inhibition against tumor necrosis factor alpha converting enzyme at 10 uM concentration; how it was run: as §1
T3 sequence (P78536 whole entry, the tested form may be a part): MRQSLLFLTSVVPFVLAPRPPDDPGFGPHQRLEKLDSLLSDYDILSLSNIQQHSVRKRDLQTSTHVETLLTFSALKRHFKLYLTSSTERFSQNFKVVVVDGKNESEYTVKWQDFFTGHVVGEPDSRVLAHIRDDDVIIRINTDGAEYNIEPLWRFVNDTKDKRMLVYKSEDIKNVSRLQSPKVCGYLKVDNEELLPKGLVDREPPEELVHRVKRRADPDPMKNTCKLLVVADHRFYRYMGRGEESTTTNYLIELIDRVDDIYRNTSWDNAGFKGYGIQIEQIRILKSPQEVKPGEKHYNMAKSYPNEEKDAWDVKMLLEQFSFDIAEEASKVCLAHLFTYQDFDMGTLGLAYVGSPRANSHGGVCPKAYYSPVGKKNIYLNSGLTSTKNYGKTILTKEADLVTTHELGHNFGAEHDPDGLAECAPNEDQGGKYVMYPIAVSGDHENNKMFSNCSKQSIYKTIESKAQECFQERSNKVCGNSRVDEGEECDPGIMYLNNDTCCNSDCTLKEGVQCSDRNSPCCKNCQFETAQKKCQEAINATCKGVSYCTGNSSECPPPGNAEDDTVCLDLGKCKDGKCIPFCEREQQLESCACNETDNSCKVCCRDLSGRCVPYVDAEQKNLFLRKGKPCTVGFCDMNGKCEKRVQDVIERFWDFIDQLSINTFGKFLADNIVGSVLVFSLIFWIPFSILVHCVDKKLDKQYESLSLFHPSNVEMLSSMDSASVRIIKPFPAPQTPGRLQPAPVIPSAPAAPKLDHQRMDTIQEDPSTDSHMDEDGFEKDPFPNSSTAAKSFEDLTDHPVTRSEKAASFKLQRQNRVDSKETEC

[5] = molecular target: T4, Collagenase 3 (Homo sapiens, UniProt P45452); test: In vitro inhibition of matrix metalloprotease-13
[6] = tested on: Mus musculus; test: Compound was tested in vivo for inhibition using dialysis implant, value expressed relative to activity of CGS-27023 at dose 25 mg/kg(po) (66 +/- 4); assay type: functional; how it was run: as §2
[7] = tested on: Rattus norvegicus; test: Compound was tested in vivo for inhibition in rat sponge-wrapped cartilage model, value expressed relative to activity of CGS-27023 at dose 25 mg/kg (p.o.) in (52+/-4); assay type: functional; settings: route oral
How it was run: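 Oral dosing at 25 mg/kg once daily for 3 weeks, with CGS-27023 as comparator. Read-out was percent inhibition of degradation of bovine cartilage in the sponge-wrapped implant.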

[8] = tested on: Mus musculus; test: Compound was tested in vivo for inhibition using dialysis implant, value expressed relative to activity of CGS-27023 at dose 25 mg/kg (p.o.) (66+/-4); assay type: functional; settings: route oral; how it was run: as §2
[9] = tested on: Mus musculus; test: Compound was tested in vivo for inhibition using dialysis implant, value expressed relative to activity of CGS-27023 at dose 25 mg/kg(po)(53 +/-4); assay type: functional; how it was run: as §2
[10] = molecular target: T2, Matrix metalloproteinase-9; test: Inhibition of Matrix metalloprotease-9 at 10 uM; how it was run: as §1
[11] = tested on: Mus musculus; test: Compound was tested in vivo for inhibition using dialysis implant, value expressed relative to activity of CGS-27023 at dose 25 mg/kg(po) (77+/-3); assay type: functional; how it was run: as §2
[12] = molecular target: T3, Disintegrin and metalloproteinase domain-containing protein 17; test: Inhibition of Tumor necrosis factor alpha converting enzyme
[13] = molecular target: T5, Interstitial collagenase (Homo sapiens, UniProt P03956); test: In vitro inhibition of matrix metalloprotease-1
T5 sequence (P03956 whole entry): T1 sequence (whole entry)

[14] = tested on: Mus musculus; test: Compound was tested in vivo for inhibition using dialysis implant, values expressed relative to activity of CGS-27023 at dose 25 mg/kg(po)(68 +/-3); assay type: functional; how it was run: as §2
[15] = tested on: Mus musculus; test: Compound was tested in vivo for inhibition using dialysis implant data, value expressed relative to activity of CGS-27023 at dose 25 mg/kg(po)(67 +/-3); assay type: functional; how it was run: as §2
[16] = molecular target: T4, Collagenase 3; test: Inhibition of Matrix metalloprotease-13
[17] = molecular target: T5, Interstitial collagenase; test: Inhibition of Matrix metalloprotease-1; how it was run: as §3
[18] = molecular target: T2, Matrix metalloproteinase-9; test: Inhibition of Matrix metalloprotease-9; how it was run: as §3
[19] = tested on: Mus musculus; test: Compound was tested in vivo for inhibition using dialysis implant, value expressed relative to activity of CGS-27023 at dose 25 mg/kg(po)(53 +/- 4); assay type: functional; how it was run: as §2
[20] = tested on: Mus musculus; test: Compound was tested in vivo for inhibition using dialysis implant, values expressed relative to activity of CGS-27023 at dose 25 mg/kg(po)(60 +/-4); assay type: functional; how it was run: as §2
[21] = molecular target: T3, Disintegrin and metalloproteinase domain-containing protein 17; test: Inhibition of Tumor necrosis factor alpha converting enzyme at 10 uM

## CCCCCCCCCCCCC(C(=O)NO)S(=O)(=O)c1ccc(OC)cc1 (centres undefined)
[1]
  inhibition: 18%

## COc1ccc(S(=O)(=O)C(C)(Cc2ccc(OCCCN3CCN(c4cccc(Cl)c4)CC3)cc2)C(=O)NO)cc1 (centres undefined)
[2]
  inhibition in vivo at 25 mg/kg: 72%
[3]
  IC50: 7 nM
[4]
  inhibition: 40%

## C#CCC(Cc1cccnc1)(C(=O)NO)S(=O)(=O)c1ccc(OC)cc1 (centres undefined)
[4]
  inhibition: 23%
[5]
  IC50: 32 nM

## COc1ccc(S(=O)(=O)C(C)(Cc2ccc(OCCN3CCCCCC3)cc2)C(=O)NO)cc1 (centres undefined)
[6]
  inhibition in vivo at 25 mg/kg: 65%
[7]
  inhibition in vivo at 25 mg/kg: 67%
[4]
  inhibition: 29%

## CC(C)=CCC(CC=C(C)C)(C(=O)NO)S(=O)(=O)c1ccc(C)cc1
[4]
  inhibition: 36%
[5]
  IC50: 6 nM

## CCN(CC)CCOc1ccc(CC(C)(C(=O)NO)S(=O)(=O)c2ccc(OC)cc2)cc1 (centres undefined)
[8]
  inhibition in vivo at 25 mg/kg: 68%
[3]
  IC50: 13 nM
[4]
  inhibition: 39%
[5]
  IC50: 15 nM

## CCCCOc1ccc(S(=O)(=O)C(C)(Cc2ccc(OCCN3CCCCC3)cc2)C(=O)NO)cc1 (centres undefined)
[9]
  inhibition in vivo at 25 mg/kg: 64%
[3]
  IC50: 3 nM
[4]
  inhibition: 30%

## COc1ccc(S(=O)(=O)C(C(=O)NO)C(C)C)cc1 (centres undefined)
[10]
  inhibition: 27%
[4]
  inhibition: 52%

## COc1ccc(S(=O)(=O)C(C)(Cc2ccc(OCCN3CCCCC3)cc2)C(=O)NO)cc1 (centres undefined)
[11]
  inhibition in vivo at 25 mg/kg: 78%
[7]
  inhibition in vivo at 25 mg/kg: 69%
[4]
  inhibition: 41%

## CCCCCCCC[C@@](Cc1cccnc1)(C(=O)NO)S(=O)(=O)c1ccc(OC)cc1
[12]
  IC50: 669 nM

## COc1ccc(S(=O)(=O)[C@](C)(Cc2ccc(OCCN3CCCCC3)cc2)C(=O)NO)cc1 (stereo in doubt; form 2)
[13]
  IC50: 154 nM
[3]
  IC50: 5 nM
[14]
  inhibition in vivo at 25 mg/kg: 69%

## CCCC[C@@](Cc1cccnc1)(C(=O)NO)S(=O)(=O)c1ccc(OC)cc1
[12]
  IC50: 764 nM
[10]
  inhibition: 88%

## COc1ccc(S(=O)(=O)C(Cc2ccccc2)C(=O)NO)cc1 (centres undefined)
[5]
  IC50: 100 nM

## COc1ccc(CS(=O)(=O)C(C)(Cc2ccccc2)C(=O)NO)cc1 (centres undefined)
[13]
  IC50: 10 nM
[4]
  inhibition: 3%

## CC(Cc1ccccc1)(C(=O)NO)S(=O)(=O)c1cccs1 (centres undefined)
[13]
  IC50: 49 nM
[3]
  IC50: 49 nM
[4]
  inhibition: 20%
[5]
  IC50: 37 nM

## C#CCC(CC#C)(C(=O)NO)S(=O)(=O)c1ccc(OC)cc1
[4]
  inhibition: 20%

## COc1ccc(S(=O)(=O)C(Cc2cccnc2)(CC(C)C)C(=O)NO)cc1 (centres undefined)
[13]
  IC50: 1000 nM
[4]
  inhibition: 42%

## COc1ccc(S(=O)(=O)C(C)(Cc2ccc(OCCN3CCOCC3)cc2)C(=O)NO)cc1 (centres undefined)
[13]
  IC50: 413 nM
[15]
  inhibition in vivo at 25 mg/kg: 48%
[3]
  IC50: 21 nM
[4]
  inhibition: 47%

## C=CCC(CC=C)(C(=O)NO)S(=O)(=O)c1ccc(OC)cc1
[4]
  inhibition: 7%

## COc1ccc(S(=O)(=O)C(C)(Cc2cccnc2)C(=O)NO)cc1 (centres undefined)
[4]
  inhibition: 17%

## COc1ccc(S(=O)(=O)C(CC=C(C)C)(CC=C(C)C)C(=O)NO)cc1
[3]
  IC50: 0.5 nM

## CCCCCCCCS(=O)(=O)C(C)(Cc1ccc(OCCN2CCCCC2)cc1)C(=O)NO (centres undefined)
[13]
  IC50: 10 nM
[3]
  IC50: 23 nM
[4]
  inhibition: 65%
[5]
  IC50: 55 nM

## CCN(CC)COc1ccc(CC(C)(C(=O)NO)S(=O)(=O)c2ccc(-c3ccco3)cc2)cc1 (centres undefined)
[13]
  IC50: 14 nM
[3]
  IC50: 4 nM
[4]
  inhibition: 45%
[5]
  IC50: 2 nM

## CC(Cc1ccc(OCCN2CCCCC2)cc1)(C(=O)NO)S(=O)(=O)c1cccs1 (centres undefined)
[13]
  IC50: 99 nM
[3]
  IC50: 79 nM
[4]
  inhibition: 51%
[5]
  IC50: 85 nM

## COc1ccc(S(=O)(=O)C(C)(Cc2ccc3ccccc3c2)C(=O)NO)cc1 (centres undefined)
[3]
  IC50: 8 nM

## CCCCC(C(=O)NO)S(=O)(=O)c1ccc(OC)cc1 (centres undefined)
[1]
  inhibition: 8%
[4]
  inhibition: 54%

## CCOc1ccc(S(=O)(=O)C(C)(Cc2ccc(OCCN(CC)CC)cc2)C(=O)NO)cc1 (centres undefined)
[16]
  IC50: 16 nM
[17]
  IC50: 627 nM
[18]
  IC50: 11 nM
[19]
  inhibition in vivo at 25 mg/kg: 74%

## COc1ccc(S(=O)(=O)C(C)(C/C=C/c2ccccc2)C(=O)NO)cc1 (centres undefined)
[13]
  IC50: 299 nM
[3]
  IC50: 16 nM
[4]
  inhibition: 65%
[5]
  IC50: 12 nM

## COc1ccc(S(=O)(=O)[C@](C)(Cc2ccc(OCCN3CCCCC3)cc2)C(=O)NO)cc1 (stereo in doubt; form 1)
[20]
  inhibition in vivo at 25 mg/kg: 15%
[13]
  IC50: 2530 nM
[3]
  IC50: 112 nM

## COc1ccc(S(=O)(=O)C(C)(Cc2ccc(-c3ccccc3)cc2)C(=O)NO)cc1 (centres undefined)
[4]
  inhibition: 17%

## CCCCCCCCS(=O)(=O)C(C)(Cc1ccccc1)C(=O)NO (centres undefined)
[4]
  inhibition: 1%

## CCCC(CCC)(C(=O)NO)S(=O)(=O)c1ccc(OC)cc1
[1]
  inhibition: 30%
[4]
  inhibition: 24%

## COc1ccc(S(=O)(=O)C(C)(Cc2ccc(OCCN(C(C)C)C(C)C)cc2)C(=O)NO)cc1 (centres undefined)
[21]
  inhibition: 31%

## COc1ccc(S(=O)(=O)C(CCC(C)C)(Cc2cccnc2)C(=O)NO)cc1 (centres undefined)
[4]
  inhibition: 41%

## COc1ccc(S(=O)(=O)C(C)(Cc2ccccc2)C(=O)NO)cc1 (centres undefined)
[4]
  inhibition: 15%
